High-throughput results deposited in PubChem BioAssay by The Scripps Research Institute Molecular Screening Center.
GPR7 antag – human neuropeptides B/W receptor 1 antagonism. inhibition, % at 4.4 µM. 290,000 tested, 1.1% active. GPR7-expressing cells, fluorescence antagonist assay. P48145; in the data active means inhibition above about 16%, passing the limit was not always enough;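 further: cells stimulated with the agonist NPW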
Target sequence (P48145 whole entry, looked up): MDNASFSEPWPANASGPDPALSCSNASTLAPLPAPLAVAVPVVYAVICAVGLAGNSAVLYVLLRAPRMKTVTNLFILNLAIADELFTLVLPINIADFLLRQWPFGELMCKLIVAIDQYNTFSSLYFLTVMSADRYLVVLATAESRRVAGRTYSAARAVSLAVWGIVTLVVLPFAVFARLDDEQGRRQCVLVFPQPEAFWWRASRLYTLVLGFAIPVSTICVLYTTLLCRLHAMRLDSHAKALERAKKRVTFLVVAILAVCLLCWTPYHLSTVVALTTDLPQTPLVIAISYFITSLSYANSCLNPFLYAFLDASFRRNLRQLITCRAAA
OX1R antag-1 – human HCRTR1 antagonism. O43613. CHO/OX1R cells, Fluo-8 calcium fluorescence, orexin A. inhibition, % at 5 µM. 330,000 tested, 0.43% active. AID 434989;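 active means inhibition above its plate's threshold, mean inhibition of all tested compounds on the plate plus 3 SD, cut at about 37% in these data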
Target sequence (O43613 whole entry, looked up): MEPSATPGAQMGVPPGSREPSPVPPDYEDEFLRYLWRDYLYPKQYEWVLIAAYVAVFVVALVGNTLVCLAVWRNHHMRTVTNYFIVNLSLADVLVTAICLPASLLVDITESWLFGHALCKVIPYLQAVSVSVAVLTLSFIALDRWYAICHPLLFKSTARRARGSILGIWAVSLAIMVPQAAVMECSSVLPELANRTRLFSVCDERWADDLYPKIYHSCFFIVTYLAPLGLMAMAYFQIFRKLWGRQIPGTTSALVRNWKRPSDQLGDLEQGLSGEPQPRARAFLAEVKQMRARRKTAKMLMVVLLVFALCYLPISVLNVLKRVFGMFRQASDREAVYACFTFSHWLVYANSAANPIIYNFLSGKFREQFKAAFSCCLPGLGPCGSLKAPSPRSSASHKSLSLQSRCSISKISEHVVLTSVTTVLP
OX1R antag-2 – blocks the human orexin 1 receptor. 330,000 tested, 1.8% active. O43613. OX1R-expressing cells, FRET antagonist read-out. inhibition, % at 6.6 µM; in the data active means inhibition mostly above about 38%, no sharp cut-off; inactive means mostly below about 40%
CHO parental Ca – counter-screen: ATP calcium response change in parental CHO cells. inhibition, % at 5.6 µM. parental CHO-K1, ATP-induced calcium, Fluo-8 fluorescence. 330,000 tested, 0.63% active;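 active means inhibition above that plate's mean sample inhibition plus 3 SD, cut at about 26% in these data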
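Material: Parental CHO cells | Reagent: ATP | Compound dosing: Single nominal dose of 5.6 µM per compound | Detection: Intracellular calcium via Fluo-8 no-wash fluorescent dye | Read-out: % inhibition of ATP-induced calcium mobilization | Benchmarks: Low control ATP plus DMSO, high control DMSO only | Replicates: Singlicate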
TAAR1 agonist – agonists of human TAAR1; activation, % at 3 µM; 360,000 tested, 0.99% active; AID 624467; CHO RD-HGA16 TAAR1, Fluo-8 calcium fluorescence; vehicle wells 0%, saturating PEA agonist 100%; Q96RJ0;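 active means activation above the mean activation of all test compounds in the run plus 3 SD, cut at about 38% in these data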
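Assay system: CHO-derived RD-HGA16 cells with stable Gα16 and human TAAR1; timing: 17-24 h seeding, 75 min 37 °C dye, 30 min RT; read-out: % activation from peak over basal fluorescence ratio, DMSO-to-PEA scaled; measured by: kinetic Fluo-8 calcium fluorescence; benchmarks: low control DMSO, high control PEA (EC100); doses: 3 µM single concentration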
TAAR1 antag – human TAAR1 antagonism; 360,000 tested, 1.5% active; inhibition, % at 3 µM; Q96RJ0; CHO RD-HGA16 TAAR1, Fluo-8 calcium fluorescence, antagonist;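 active means inhibition above a per-plate cutoff, the mean inhibition of test compounds on that plate plus 3 SD, cut at about 49% in these data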
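System: CHO RD-HGA16 cells bearing hTAAR1. Reagent: EC80 β-phenethylamine stimulus. Schedule: seeding 17-24 h prior, 75-min 37 °C, 30-min RT dye loading. Signal: Fluo-8 intracellular calcium dye fluorescence, real-time kinetic reads. Read-out: % inhibition from peak post-agonist over basal fluorescence ratio. Benchmarks: vehicle wells and EC80 agonist wells. Replicates: n of 1.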
Hits are given with their value. This is a sample that favours compounds with a hit; in the whole collection about 4.6% have one here.

Results for COc1ccccc1NC(=O)COC(=O)c1cc(C)oc1C ?
OX1R antag-1: inactive; OX1R antag-2: inactive; CHO parental Ca: inactive; TAAR1 agonist: inactive; TAAR1 antag: inactive

What do the screens show for `CCN1CCN(C2=C(NS(=O)(=O)c3ccccc3)C(=O)c3ccccc3C2=O)CC1`?
GPR7 antag: inactive; OX1R antag-1: inactive; OX1R antag-2: 73.7; CHO parental Ca: inactive; TAAR1 agonist: inactive; TAAR1 antag: inactive

Results for Cn1cnc2ccc([N+](=O)[O-])cc2c1=O ?
GPR7 antag: inactive; OX1R antag-1: inactive; OX1R antag-2: 75; CHO parental Ca: inactive; TAAR1 agonist: inactive; TAAR1 antag: inactive

What do the screens show for `O=c1[nH]cnc2ncc(-c3ccc(O)cc3)nc12`?
OX1R antag-1: inactive; OX1R antag-2: 59.6; CHO parental Ca: inactive; TAAR1 agonist: inactive; TAAR1 antag: inactive

How did COc1ccc(NC(=O)Nc2ccc3c(c2)N(C)C(=O)CS3)cc1Cl do in these assays?
GPR7 antag: inactive; OX1R antag-1: inactive; OX1R antag-2: inactive; CHO parental Ca: 31.4; TAAR1 agonist: inactive; TAAR1 antag: 63.0

What do the screens show for `O=C(NCCc1c[nH]c2ccccc12)c1ccc(-n2cnnn2)cc1`?
GPR7 antag: inactive; OX1R antag-1: inactive; OX1R antag-2: inactive; CHO parental Ca: inactive; TAAR1 agonist: inactive; TAAR1 antag: inactive

Results for COc1ccc(Cn2nnnc2CN(Cc2cc3ccc(C)cc3[nH]c2=O)C2CCCC2)cc1 ?
GPR7 antag: inactive; OX1R antag-1: inactive; OX1R antag-2: 43; CHO parental Ca: inactive; TAAR1 agonist: inactive; TAAR1 antag: inactive

What do the screens show for `CCCCOC(=O)Cn1c(-c2ccccc2)nc2ccccc2c1=O`?
GPR7 antag: inactive; OX1R antag-1: inactive; OX1R antag-2: inactive; CHO parental Ca: inactive; TAAR1 agonist: inactive; TAAR1 antag: inactive

What do the screens show for `Nc1ccc(-c2nc3c(ccc4ccccc43)[nH]2)cc1`?
GPR7 antag: inactive; OX1R antag-1: inactive; OX1R antag-2: inactive; CHO parental Ca: inactive; TAAR1 agonist: inactive; TAAR1 antag: inactive

Results for Cc1ccc(N(C)S(=O)(=O)c2cccc(C(=O)OCC(=O)c3c(N)n(C)c(=O)n(C)c3=O)c2)cc1 ?
OX1R antag-1: inactive; OX1R antag-2: inactive; CHO parental Ca: inactive; TAAR1 agonist: inactive; TAAR1 antag: 66

How did O=C(COc1cc2oc(=O)cc(-c3ccccc3)c2cc1Cl)NCCN1CCOCC1 do in these assays?
GPR7 antag: inactive; OX1R antag-1: inactive; OX1R antag-2: 49; CHO parental Ca: inactive; TAAR1 agonist: inactive; TAAR1 antag: inactive

What do the screens show for `O=C(/C=C/c1ccc(S(=O)(=O)N2CCOCC2)cc1)NC(=S)Nc1ccc(Cl)cc1Cl`?
GPR7 antag: inactive; OX1R antag-1: inactive; OX1R antag-2: inactive; CHO parental Ca: inactive; TAAR1 agonist: inactive; TAAR1 antag: inactive

What do the screens show for `O=c1c2ccccc2ncn1-c1ccc([N+](=O)[O-])cc1[N+](=O)[O-]`?
GPR7 antag: inactive; OX1R antag-1: inactive; OX1R antag-2: 58; CHO parental Ca: inactive; TAAR1 agonist: inactive; TAAR1 antag: inactive

What do the screens show for `O=C(CCCc1ccccc1)Nc1ccnn1C1CCN(Cc2ccc(CO)o2)CC1`?
GPR7 antag: inactive; OX1R antag-1: inactive; OX1R antag-2: inactive; CHO parental Ca: inactive; TAAR1 agonist: inactive; TAAR1 antag: inactive

What do the screens show for `Cc1ccc(Nc2cc(C)nc(-c3ccccc3O)n2)cc1`?
GPR7 antag: inactive; OX1R antag-1: inactive; OX1R antag-2: inactive; CHO parental Ca: inactive; TAAR1 agonist: inactive; TAAR1 antag: inactive

What do the screens show for `O=C1NC(=Nc2cccc([N+](=O)[O-])c2)SC1(CO)CO`?
GPR7 antag: inactive; OX1R antag-1: inactive; OX1R antag-2: inactive; CHO parental Ca: inactive; TAAR1 agonist: inactive; TAAR1 antag: inactive

How did c1ccc(OCCNc2ccn3nc(-c4ccc(OCCN5CCOCC5)cc4)cc3n2)cc1 do in these assays?
TAAR1 agonist: inactive; TAAR1 antag: 61

How did CCN1/C(=C/c2ccc3cccc(C)c3[n+]2CC)Sc2ccccc21 do in these assays?
GPR7 antag: 33.9; OX1R antag-1: 100.4; OX1R antag-2: inactive; CHO parental Ca: 66.4; TAAR1 agonist: inactive; TAAR1 antag: inactive

Results for C[n+]1c(/C=C/c2ccc(O)cc2)ccc2ccccc21 ?
GPR7 antag: inactive; OX1R antag-1: inactive; OX1R antag-2: 73; CHO parental Ca: inactive; TAAR1 agonist: inactive; TAAR1 antag: inactive

How did S=c1[nH]nc(-c2ccncc2)n1/N=C/C(Cl)=C\c1ccccc1 do in these assays?
GPR7 antag: inactive; OX1R antag-1: inactive; OX1R antag-2: 42; CHO parental Ca: inactive; TAAR1 agonist: 52; TAAR1 antag: inactive

Results for Cc1ccc(S(=O)(=O)N2CCOCC2)cc1NC(=O)c1cc(-c2ccccn2)nc2ccccc12 ?
GPR7 antag: inactive; OX1R antag-1: inactive; OX1R antag-2: inactive; CHO parental Ca: inactive; TAAR1 agonist: inactive; TAAR1 antag: 49.1

How did CC(C)Cn1c(SCC(N)=O)nnc1-c1cccc(S(=O)(=O)N2CCOCC2)c1 do in these assays?
OX1R antag-1: inactive; OX1R antag-2: inactive; CHO parental Ca: inactive; TAAR1 agonist: inactive; TAAR1 antag: inactive

How did COc1cc(-c2nnc(COC(=O)c3nn(CC(C)C)c(=O)c4ccccc34)o2)cc(OC)c1OC do in these assays?
OX1R antag-1: inactive; OX1R antag-2: inactive; CHO parental Ca: inactive; TAAR1 agonist: inactive; TAAR1 antag: inactive

Results for CN(CC(=O)Nc1ccccc1C(F)(F)F)C(=O)CSc1nnc(N)s1 ?
OX1R antag-1: inactive; OX1R antag-2: inactive; CHO parental Ca: inactive; TAAR1 agonist: inactive; TAAR1 antag: inactive

How did CC(=O)Nc1ccc(N=Cc2c(O)c(C(=O)Nc3ccccc3)cc3ccccc23)cc1 do in these assays?
GPR7 antag: inactive; OX1R antag-1: inactive; OX1R antag-2: inactive; CHO parental Ca: 31; TAAR1 agonist: inactive; TAAR1 antag: inactive

How did N#C/C(=C/c1ccc(Sc2nc3ccccc3[nH]2)o1)c1ccccc1F do in these assays?
GPR7 antag: inactive; OX1R antag-1: inactive; OX1R antag-2: 53; CHO parental Ca: inactive; TAAR1 agonist: inactive; TAAR1 antag: inactive

Results for O=[N+]([O-])c1ccc2nc(-c3ccc(Cl)cc3)n(OCc3ccccc3)c2c1 ?
GPR7 antag: inactive; OX1R antag-1: inactive; OX1R antag-2: inactive; CHO parental Ca: inactive; TAAR1 agonist: 39; TAAR1 antag: inactive

What do the screens show for `CCCCCCc1cc2cc(-c3nnc(-c4ccccc4OC)o3)c(=O)oc2cc1O`?
GPR7 antag: inactive; OX1R antag-1: inactive; OX1R antag-2: inactive; CHO parental Ca: inactive; TAAR1 agonist: inactive; TAAR1 antag: inactive

How did COc1ccc(NC(=O)CSCC(=O)Nc2ccccc2N2CCCC2)cc1 do in these assays?
OX1R antag-1: inactive; OX1R antag-2: inactive; CHO parental Ca: inactive; TAAR1 agonist: inactive; TAAR1 antag: inactive
